Assay [1] is described as follows: Her2 expression decrease, cell viability multiplex – SKBR3 breast tumor cells, AlphaScreen, ATP viability, primary screen (AID 461;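 active means Her2 level under about 52% in both replicate screens, with viability over 70% of control, limit read from the data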;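 on Her2 level: lower value means less Her2 protein in the cells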;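 on viability: percent of carrier control wells set as 100% viability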). The following applies: SKBR3 Her2 protein level, 18-24 h, measured here: SKBR3 viability, ATP luminescence, at 10 µM.
Assay [2] deals with Receptor tyrosine-protein kinase erbB-2 (Homo sapiens) (UniProt P04626). The assay is described as above. As to conditions: 18-24 h, at 10 µM, stronger effect = lower value.
Assay [3] in a line: reduced viability of SK-BR-3 breast cancer cells – cell-based, 24 h, human, pilot screen (AID 572;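 active means viability at or below 10% of carrier control in both of two separate runs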;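 further: compound exposure lasted between 18 and 24 h rather than exactly 24 h; 100% = carrier-treated control wells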). As to conditions: SK-BR-3 viability, CellTiter-Glo luminescence, at 10 µM, stronger effect = lower value. A general note: ATP-based viability assays read luminescence as a measure of living cells.
Assay [4] can be described thus: HUVEC growth inhibition – cell-based, human, primary screen (AID 575;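 active means viability at or below 30% in both replicate assays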;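 further: 100% = median of untreated cell wells with 0.1% DMSO on each plate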). The following applies: HUVEC proliferation, CellTiter-Glo luminescence, 72 h; at 10 µM; stronger effect = lower value. The procedure, abridged: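 Test system – primary HUVEC, no more than 12 passages · Dosing – one dose, 10 µM final, 0.1% DMSO · Times – 72 h treatment at 37 °C · Measured by – ATP-based CellTiter-Glo luminescent read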

Assay [5] can be described thus: H69AR cell proliferation blockers – human, duplicate replicates, primary screen (AID 580;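 active means viability at or under a set limit in both replicates, limit being median viability minus 3 SD, cut at about 48% in these data, passing the limit was not always enough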;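 further: 100% = mean luminescence of untreated wells and 0% = no signal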). As to conditions: H69AR lung tumor cells viability, ATP luminescence, 72 h; at 10 µM; stronger effect = lower value.
A short description of assay [6]: MRP1 drug-resistance reversers in H69AR cells – cell-based, doxorubicin co-treatment, pilot screen (AID 601). The following applies: CellTiter-Glo, 72 h, at 10 µM; for differential viability (reversal): stronger effect = higher value.
Assay [7] in a line: yeast transport mutant growth inhibition pilot in 384-well plates, post-Golgi transport modulator project (AID 636; in the data active means inhibition above about 31%). The following applies: absorbance 615 nm, about 18 h, stronger effect = higher value.
Assay [8] is described as follows: growth suppression of yeast trafficking mutant, preliminary HTS, modulators of trafficking downstream of Golgi apparatus project, 1536-format plate, OD 615 nm (AID 637; in the data active means inhibition above about 30%). The following applies: yeast transport mutant growth, absorbance 615 nm, 18 h; stronger effect = higher value.
Where [9] appears, read: H69AR cells + 2 uM doxorubicin, measured here: viability with 2 uM doxorubicin, stronger effect = lower value.
[10] abbreviates: H69AR cells, compound alone cytotoxicity.

Calls of active or inactive are those of the source.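 How the source made its calls, unless noted: active means viability loss from added drug above about 55%, and viability with drug at most 40%, in both replicates (limit read from the data, passing the limit was not always enough); inconclusive means both conditions met in only one replicate; inactive means neither replicate meets both conditions.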

Sequence of Receptor tyrosine-protein kinase erbB-2 (Homo sapiens) (P04626 whole entry, looked up): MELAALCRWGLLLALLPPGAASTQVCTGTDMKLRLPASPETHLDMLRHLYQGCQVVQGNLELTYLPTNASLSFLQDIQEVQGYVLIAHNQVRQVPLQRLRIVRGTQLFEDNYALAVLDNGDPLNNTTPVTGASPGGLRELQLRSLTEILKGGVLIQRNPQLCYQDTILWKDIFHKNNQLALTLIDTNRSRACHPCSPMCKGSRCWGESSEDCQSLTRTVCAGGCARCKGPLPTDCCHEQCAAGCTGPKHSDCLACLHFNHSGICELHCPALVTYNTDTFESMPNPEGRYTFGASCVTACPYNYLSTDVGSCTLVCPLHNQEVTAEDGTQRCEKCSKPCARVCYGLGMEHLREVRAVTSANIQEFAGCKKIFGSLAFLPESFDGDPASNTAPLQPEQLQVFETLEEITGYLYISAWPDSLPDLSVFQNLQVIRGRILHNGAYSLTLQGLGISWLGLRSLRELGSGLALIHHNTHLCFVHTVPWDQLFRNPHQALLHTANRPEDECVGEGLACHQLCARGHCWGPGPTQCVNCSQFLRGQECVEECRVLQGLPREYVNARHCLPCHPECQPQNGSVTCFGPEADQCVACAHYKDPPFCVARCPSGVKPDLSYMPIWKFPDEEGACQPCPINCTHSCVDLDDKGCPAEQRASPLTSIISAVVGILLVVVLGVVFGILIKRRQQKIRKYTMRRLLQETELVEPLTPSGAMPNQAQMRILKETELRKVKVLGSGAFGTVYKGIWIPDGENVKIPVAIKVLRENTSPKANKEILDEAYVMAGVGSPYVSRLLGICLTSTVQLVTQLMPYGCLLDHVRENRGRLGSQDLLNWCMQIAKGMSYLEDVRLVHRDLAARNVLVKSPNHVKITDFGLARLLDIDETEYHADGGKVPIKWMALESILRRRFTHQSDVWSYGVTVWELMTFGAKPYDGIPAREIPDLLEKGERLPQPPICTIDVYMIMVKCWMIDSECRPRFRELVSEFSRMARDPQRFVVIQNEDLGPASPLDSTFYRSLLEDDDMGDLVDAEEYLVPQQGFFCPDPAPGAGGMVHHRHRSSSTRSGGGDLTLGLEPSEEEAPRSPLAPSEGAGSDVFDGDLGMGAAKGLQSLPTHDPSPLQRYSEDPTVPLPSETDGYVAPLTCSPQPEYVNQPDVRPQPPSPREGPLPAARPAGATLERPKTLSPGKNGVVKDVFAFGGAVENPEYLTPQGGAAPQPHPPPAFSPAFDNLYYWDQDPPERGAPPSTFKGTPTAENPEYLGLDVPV

As to `Cc1cc(C(=O)NCCCN2CCOCC2)n(-c2ccccc2)n1`, the viability (as a rule, a read-out of living cells in per cent, often relative to untreated cells) in assay [1] is 94.5%; in assay [3], 94.5% (inactive); in assay [4], 106% (inactive); in assay [5], 102% (inactive); in assay [6] (setting [9]), 92.2%; in assay [6] (setting [10]), 102%. Further, in assay [2], the Her2 level is 100% (inactive). For the same molecule, the differential viability (reversal) in assay [6] (H69AR cells + 2 uM doxorubicin) is 9.44% (inactive). For the same molecule, the inhibition (usually the relative decrease from the control value, in per cent) in assay [7] is -2.27% (inactive); in assay [8], 3.61% (inactive).
`Cc1ccc(C(=O)CC2(O)C(=O)N(CN3CCOCC3)c3ccccc32)cc1` (stereo not given): the viability was 100% in assay [1]; 100% (inactive) in assay [3]; 85.9% (inactive) in assay [4]; 94.6% (inactive) in assay [5]; 99.7% in assay [6] (setting [9]); 94.6% in assay [6] (setting [10]). In assay [2], the Her2 level is 90.5% (inactive). Besides, in assay [6] (H69AR cells + 2 uM doxorubicin), the differential viability (reversal) is -5.11% (inactive). The inhibition in assay [7] is -3.55% (inactive); in assay [8] it was -4.83% (inactive).
For `O=C(Cn1nnc(-c2ccc(S(=O)(=O)N3CCCC3)cc2)n1)NCC1CCCO1` (stereo not given), the viability is 86% in assay [1]; 86% (inactive) in assay [3]; 89% (inactive) in assay [4]; 101% (inactive) in assay [5]; 98.7% in assay [6] (setting [9]); 101% in assay [6] (setting [10]). The Her2 level in assay [2] is 99% (inactive). The differential viability (reversal) in assay [6] (H69AR cells + 2 uM doxorubicin) was 2.39% (inactive). In addition, the inhibition in assay [7] was -3.78% (inactive); in assay [8], 2.95% (inactive).
As for `Cc1cccc(-c2noc(CCC(=O)Nc3ccccc3)n2)c1`, the viability was 106% in assay [1]; 106% (inactive) in assay [3]; 79.4% (inactive) in assay [4]; 91.2% (inactive) in assay [5]; 84.9% in assay [6] (setting [9]); 91.2% in assay [6] (setting [10]). Further, in assay [2], the Her2 level is 93% (inactive). Besides, the differential viability (reversal) in assay [6] (H69AR cells + 2 uM doxorubicin) was 6.29% (inactive). Besides, the inhibition in assay [7] is -7.3% (inactive); in assay [8], -11.2% (inactive).
In the case of `COc1cc(NC(=O)Cc2nn(C)c(=O)c3ccccc23)cc(OC)c1`, the viability was 87.5% in assay [1]; 87.5% (inactive) in assay [3]; 73% (inactive) in assay [4]; 84.3% (inactive) in assay [5]; 87.1% in assay [6] (setting [9]); 84.3% in assay [6] (setting [10]). Also, the Her2 level in assay [2] is 91.5% (inactive). The differential viability (reversal) in assay [6] (H69AR cells + 2 uM doxorubicin) was -2.83% (inactive). In addition, the inhibition is -2.24% (inactive) in assay [7] and -2.9% (inactive) in assay [8].
Take `COc1ccc(S(=O)(=O)N2CCSC2c2ccccc2)cc1` (stereo not given): the viability in assay [1] was 82%; in assay [3], 82% (inactive); in assay [4], 79.9% (inactive); in assay [5], 76.9% (inactive); in assay [6] (setting [9]), 90.7%; in assay [6] (setting [10]), 76.9%. Also, the Her2 level in assay [2] was 90.5% (inactive). Further, in assay [6] (H69AR cells + 2 uM doxorubicin), the differential viability (reversal) is -13.8% (inactive). The inhibition is -2.7% (inactive) in assay [7] and -2.95% (inactive) in assay [8].
With `CCOCCCNCC(=O)N1CCN(S(=O)(=O)c2ccc(C)cc2)CC1`, the viability in assay [1] was 90%; in assay [3] it was 90% (inactive); in assay [4], 96.2% (inactive); in assay [5], 101% (inactive); in assay [6] (setting [9]), 89.4%; in assay [6] (setting [10]), 101%. Also, the Her2 level in assay [2] was 99.5% (inactive). Moreover, the differential viability (reversal) in assay [6] (H69AR cells + 2 uM doxorubicin) is 12% (inactive). Besides, the results for the inhibition in assay [7] and in assay [8] were -6.18% (inactive) and -1.45% (inactive), respectively.
On to `Cc1cc(C)nc(SCc2nnc(SCc3ccccc3Cl)o2)n1`, for which the viability in assay [1] is 80%; in assay [3], 80% (inactive); in assay [4], 93.8% (inactive); in assay [5] it was 79.5% (inactive); in assay [6] (setting [9]), 81.5%; in assay [6] (setting [10]) it was 79.5%. Moreover, in assay [2], the Her2 level was 78.5% (inactive). Moreover, the differential viability (reversal) in assay [6] (H69AR cells + 2 uM doxorubicin) is -1.99% (inactive). In addition, the inhibition in assay [7] is -3.29% (inactive); in assay [8] it was 1.82% (inactive).
As for `CC(C)[C@H](NC(=O)OC(C)(C)C)c1nnc(SCc2cccc(F)c2)o1`, the viability in assay [1] is 90%; in assay [3] it was 90% (inactive); in assay [4], 107% (inactive); in assay [5], 96.4% (inactive); in assay [6] (setting [9]), 97.5%; in assay [6] (setting [10]), 96.4%. In assay [2], the Her2 level was 120% (inactive). The differential viability (reversal) in assay [6] (H69AR cells + 2 uM doxorubicin) was -1.12% (inactive). Also, the inhibition in assay [7] is 0.13% (inactive); in assay [8], 0% (inactive).
`CNC(=O)c1c(O)c2cccc3c2n(c1=O)CC3`: the viability is 83.5% in assay [1]; 83.5% (inactive) in assay [3]; 101% (inactive) in assay [4]; 89.5% (inactive) in assay [5]; 95.5% in assay [6] (setting [9]); 89.5% in assay [6] (setting [10]). Further, in assay [2], the Her2 level is 86% (inactive). Also, the differential viability (reversal) in assay [6] (H69AR cells + 2 uM doxorubicin) was -5.95% (inactive). Also, the inhibition in assay [7] is -0.13% (inactive); in assay [8] it was -4.52% (inactive).
Turning to `CCc1nnc(NC(=O)C2CC(=O)N(Cc3ccco3)C2)s1` (stereo not given), the viability in assay [1] is 107%; in assay [3], 107% (inactive); in assay [4] it was 111% (inactive); in assay [5], 98.4% (inactive); in assay [6] (setting [9]), 94.4%; in assay [6] (setting [10]), 98.4%. For the same molecule, the Her2 level in assay [2] was 95% (inactive). Further, in assay [6] (H69AR cells + 2 uM doxorubicin), the differential viability (reversal) is 4% (inactive). The values for the inhibition in assay [7] and in assay [8] were -2.93% (inactive) and 2.1% (inactive), respectively.
For `CC(C(=O)N1CCCCC1)n1ncn2cccc2c1=O` (stereo not given), the viability is 93.5% in assay [1]; 93.5% (inactive) in assay [3]; 94.2% (inactive) in assay [4]; 102% (inactive) in assay [5]; 85.1% in assay [6] (setting [9]); 102% in assay [6] (setting [10]). For the same molecule, the Her2 level in assay [2] is 93.5% (inactive). In addition, in assay [6] (H69AR cells + 2 uM doxorubicin), the differential viability (reversal) is 17.3% (inactive). For the same molecule, the inhibition in assay [7] was -1.58% (inactive); in assay [8] it was -2.91% (inactive).
For `CC(=O)c1c(C)oc2ccc(NS(=O)(=O)c3ccc(O)c(C(=O)O)c3)cc12`, the viability in assay [1] is 92%; in assay [3], 92% (inactive); in assay [4], 105% (inactive); in assay [5], 94% (inactive); in assay [6] (setting [9]), 90.9%; in assay [6] (setting [10]) it was 94%. The Her2 level in assay [2] was 78.5% (inactive). Further, in assay [6] (H69AR cells + 2 uM doxorubicin), the differential viability (reversal) was 3.09% (inactive). Also, the inhibition in assay [7] was -6.22% (inactive); in assay [8] it was 0.79% (inactive).
`O=C(NCc1ccc2c(c1)OCO2)C1CCCN(S(=O)(=O)c2cccnc2)C1` (stereo not given): the viability in assay [1] is 95.5%; in assay [3] it was 95.5% (inactive); in assay [4], 101% (inactive); in assay [5] it was 92.4% (inactive); in assay [6] (setting [9]) it was 84.8%; in assay [6] (setting [10]), 92.4%. In assay [2], the Her2 level was 102% (inactive). In addition, the differential viability (reversal) in assay [6] (H69AR cells + 2 uM doxorubicin) was 7.61% (inactive). Besides, the values for the inhibition in assay [7] and in assay [8] were 0.38% (inactive) and -6.5% (inactive), respectively.

(Values after PubChem BioAssay.)
